# Values joined by “and” are separate entries in the source; they are usually repeats but may differ in a detail not shown here. Equal values may be shown once. Active and inactive are the calls of the source. No cut-off for these calls is given here.
# Assays:
# [1] = biological target: Histamine H1 receptor (Cavia porcellus) (UniProt P31389); assay: Contractile effect on isolated guinea pig aorta is a measure of H1 (histamine) receptor agonistic activity relative to histamine; format: functional, tissue-based
# Chain of Histamine H1 receptor (Cavia porcellus) (P31389 whole entry): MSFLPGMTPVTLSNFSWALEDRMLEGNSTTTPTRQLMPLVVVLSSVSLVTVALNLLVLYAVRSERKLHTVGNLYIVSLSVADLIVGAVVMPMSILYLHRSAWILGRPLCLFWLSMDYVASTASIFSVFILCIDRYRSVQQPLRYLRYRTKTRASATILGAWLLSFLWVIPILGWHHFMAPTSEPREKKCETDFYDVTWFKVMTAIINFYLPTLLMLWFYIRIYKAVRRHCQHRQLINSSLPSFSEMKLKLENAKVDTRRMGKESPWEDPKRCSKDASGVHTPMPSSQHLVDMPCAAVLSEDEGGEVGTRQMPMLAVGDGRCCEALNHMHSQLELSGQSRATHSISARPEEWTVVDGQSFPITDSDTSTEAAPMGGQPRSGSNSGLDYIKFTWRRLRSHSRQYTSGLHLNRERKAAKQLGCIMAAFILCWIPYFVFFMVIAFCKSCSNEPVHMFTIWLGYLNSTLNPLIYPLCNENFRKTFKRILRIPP
# Summary of the method: (§1)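 Endothelium-denuded 4–6 mm guinea pig thoracic aortic rings, isometric (preload 10 mN), modified Krebs-Henseleit, 37 °C, 95% O2/5% CO2. […] Cumulative curves with 30 μM corticosterone, 100 μM cimetidine, 0.1 μM (R,S)-propranolol and phentolamine present.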
# [2] = biological target: Histamine H1 receptor (Cavia porcellus) (UniProt P31389); assay: Contractile effect on isolated guinea pig ileal segments is a measure of H1 (histamine) receptor agonistic activity relative to histamine.; format: functional
# [3] = biological target: Histamine H1 receptor (Cavia porcellus) (UniProt P31389); assay: H1-Histamine receptor agonism on Guinea pig aorta was evaluated as Intrinsic activity given as 1.0 with respect to histamine (paired 't'test;p>0.05)(SEM 0.01-0.12); format: functional, tissue-based
# [4] = biological target: Histamine H1 receptor (Cavia porcellus) (UniProt P31389); assay: H1-Histamine receptor agonism on guinea pig ileum as intrinsic activity given as 1.0 with respect to histamine (paired 't'test; p>0.05).; format: functional, tissue-based
# [5] = biological target: Histamine H1 receptor (Cavia porcellus) (UniProt P31389); assay: Contractile effects of compound on the guinea pig aorta as a measure of histamine H1 receptor agonism; f - effect could be antagonized with 1 pM mepyramine added to the bath solution when a plateau was reached.; format: functional, tissue-based; settings: filed as agonist, in the assay text read “1 µM mepyramine” for “1 pM mepyramine”; summary of the method: as §1
# [6] = biological target: Histamine H1 receptor (Cavia porcellus) (UniProt P31389); assay: The H1 receptor-mediated nature of the ileum contractionhas been verified by competition experiments with the H1 receptor antagonist mepyramine; format: functional, tissue-based
# [7] = biological target: Histamine H1 receptor (Cavia porcellus) (UniProt P31389); assay: Contractile effect on isolated guinea pig ileal segments by H1 (histamine) receptor agonism.; format: functional
# [8] = biological target: Histamine H1 receptor (Cavia porcellus) (UniProt P31389); assay: Contractile effects on guinea pig aorta as histamine H1 receptor agonism; format: functional, tissue-based; summary of the method: as §1
# [9] = biological target: Histamine H2 receptor (Cavia porcellus) (UniProt P47747); assay: Histamine H2 receptor agonism activity was determined on the isolated Guinea pig Atrium was determined as Intrinsic activity with respect to Histamine; format: functional
# Chain of Histamine H2 receptor (Cavia porcellus) (P47747 whole entry): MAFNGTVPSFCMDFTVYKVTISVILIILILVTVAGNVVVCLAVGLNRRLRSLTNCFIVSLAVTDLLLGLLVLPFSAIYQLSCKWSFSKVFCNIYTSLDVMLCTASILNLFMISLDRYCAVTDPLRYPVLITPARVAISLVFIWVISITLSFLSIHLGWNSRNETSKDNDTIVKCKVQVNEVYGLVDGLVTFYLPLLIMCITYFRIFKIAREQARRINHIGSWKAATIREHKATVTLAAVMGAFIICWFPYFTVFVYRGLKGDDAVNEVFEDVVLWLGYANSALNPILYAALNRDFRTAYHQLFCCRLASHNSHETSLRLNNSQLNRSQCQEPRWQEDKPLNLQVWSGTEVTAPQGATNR
# Summary of the method: (§2)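 Spontaneously beating guinea pig right atrium, isometric, resting force 5 mN, (R,S)-metoprolol 300 nM present throughout.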
# [10] = biological target: Histamine H1 receptor (Cavia porcellus) (UniProt P31389); assay: H1-Histamine receptor agonism on Guinea pig aorta was evaluated as Intrinsic activity given as 1.0 with respect to histamine (paired 't'test;p>0.05); format: functional, tissue-based; summary of the method: as §1
# [11] = biological target: Histamine H2 receptor (Cavia porcellus) (UniProt P47747); assay: Histamine H2 receptor agonism activity was determined on the isolated Guinea pig Atrium was determined as pD'2; format: functional; summary of the method: as §2
# [12] = biological target: Histamine H1 receptor (Mus musculus) (UniProt P70174); assay: In vivo binding of H1 receptor Agonists measured by binding of [3H]mepyramine to Mouse cerebral cortex at the dosage of ( 3 mg/kg(no. of mice treated=5 ); settings: at 3 mg/kg
# Chain of Histamine H1 receptor (Mus musculus) (P70174 whole entry, looked up): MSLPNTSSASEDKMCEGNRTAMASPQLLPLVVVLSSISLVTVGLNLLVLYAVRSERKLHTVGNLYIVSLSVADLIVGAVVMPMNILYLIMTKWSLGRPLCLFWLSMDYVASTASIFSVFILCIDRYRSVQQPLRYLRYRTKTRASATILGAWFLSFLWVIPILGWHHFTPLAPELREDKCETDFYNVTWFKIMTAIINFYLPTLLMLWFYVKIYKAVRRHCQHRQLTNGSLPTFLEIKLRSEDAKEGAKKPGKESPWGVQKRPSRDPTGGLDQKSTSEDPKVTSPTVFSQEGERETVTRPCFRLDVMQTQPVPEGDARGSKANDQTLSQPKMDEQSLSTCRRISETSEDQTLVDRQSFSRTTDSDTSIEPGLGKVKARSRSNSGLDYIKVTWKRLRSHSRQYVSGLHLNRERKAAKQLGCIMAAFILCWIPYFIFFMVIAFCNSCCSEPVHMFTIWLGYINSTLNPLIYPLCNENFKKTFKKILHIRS
# [13] = biological target: Histamine H1 receptor (Mus musculus) (UniProt P70174); assay: In vivo binding of H1 receptor Agonists measured by binding of [3H]mepyramine to Mouse cerebral cortex at the dosage of ( 10 mg/kg(no. of mice treated=5 ); settings: at 10 mg/kg
# [14] = biological target: Histamine H1 receptor (Mus musculus) (UniProt P70174); assay: In vivo binding of H1 receptor Agonists measured by binding of [3H]mepyramine to Mouse cerebral cortex at the dosage of ( 30 mg/kg(no. of mice treated= 5 ); settings: at 30 mg/kg
# [15] = biological target: Histamine H1 receptor (Mus musculus) (UniProt P70174); assay: In vivo binding of H1 receptor Agonists measured by binding of [3H]mepyramine to Mouse cerebral cortex at the dosage of ( 100 mg/kg(no. of mice treated= 3 ); settings: at 100 mg/kg
# [16] = biological target: Histamine H1 receptor (Mus musculus) (UniProt P70174); assay: In vivo binding of H1 receptor Agonists measured by binding of [3H]-Mepyramine to Mouse cerebral cortex at the dosage of ( 300 mg/kg(no. of mice treated= 3 ); settings: at 300 mg/kg
# [17] = biological target: Histamine H1 receptor (Cavia porcellus) (UniProt P31389); assay: The H1 receptor-mediated nature of the ileum contractionhas been verified by competition experiments with the H1 receptor antagonist mepyramine; O=effect could be antagonized with 1 uM Mepyramine added to the bath solution when a plateau was re; format: functional, tissue-based
# [18] = biological target: Histamine H1 receptor (Cavia porcellus) (UniProt P31389); assay: H1-Histamine receptor agonism on Guinea pig aorta was evaluated as Intrinsic activity given as 1.0 with respect to histamine (paired 't'test;p>0.05) (SEM 0.01-0.12); format: functional, tissue-based; summary of the method: as §1
# [19] = biological target: Histamine H1 receptor (Cavia porcellus) (UniProt P31389); assay: H1-Histamine receptor agonism on Guinea pig aorta was evaluated as Intrinsic activity given as 1.0 with respect to histamine (paired 't'test;p>0.05) (SEM0.03-0.18); format: functional, tissue-based; summary of the method: as §1
# [20] = biological target: Histamine H1 receptor (Cavia porcellus) (UniProt P31389); assay: The H1 receptor-mediated nature of the ileum contractionhas been verified by competition experiments with the H1 receptor antagonist mepyramine;O=effect could be antagonized with 1 uM Mepyramine added to the bath solution when a plateau was rea; format: functional, tissue-based
SMILES,Relative activity [1] [%],Relative activity [2],Intrinsic activity [4],pKb [6],pD2 [7],Intrinsic activity [9],other results
NCCc1c[nH]c(Cc2cccs2)n1,0.8,3%,1,8.92,5.09,,Intrinsic activity [3]: 0.45; pKb [5]: Agonist
NCCc1c[nH]c(-c2csc(Br)c2)n1,11,26%,1,9.04,6.11,,Intrinsic activity [3]: 0.6; pKb [8]: 8.63
NCCc1c[nH]c(-c2cccc(C(F)(F)F)c2)n1,94,128%,1,9.14,6.81,0,Intrinsic activity [10]: 0.8; pD'2 [11]: 3.48; pKb [8]: 9.04; Control [12]: 101%; Control [13]: 122%; Control [14]: 98%; Control [15]: 112%; Control [16]: 129%
NCCc1c[nH]c(Cc2cccc(Cl)c2)n1,0.4,2%,0.76,8.81,4.88,,Intrinsic activity [10]: 0.51; pKb [5]: Agonist
COc1cccc(-c2nc(CCN)c[nH]2)c1,,40%,,,,,
NCCc1c[nH]c(-c2cccc(OC(F)(F)F)c2)n1,,54%,1,8.92,6.43,,
NCCc1c[nH]c(Cc2cccc(C(F)(F)F)c2)n1,,< 1%,0.28,,4.57,,pKb [17]: Active
NCCc1c[nH]c(-c2ccco2)n1,23,47%,1,9.16,6.37,0.36,Intrinsic activity [18]: 0.47; pD'2 [11]: < 3; pKb [8]: 9.28
NCCc1c[nH]c(-c2cccs2)n1,12,46%,1,8.93,6.36,0.25,Intrinsic activity [19]: 0.5; pD'2 [11]: < 3; pKb [8]: 8.83
NCCc1c[nH]c(Cc2ccccc2Cl)n1,0.2,3%,0.54,8.91,5.11,,Intrinsic activity [10]: 0.38; pKb [5]: Agonist
NCCc1c[nH]c(Cc2ccsc2)n1,0.9,4%,1,8.97,5.26,,Intrinsic activity [10]: 0.4; pKb [5]: Agonist
NCCc1c[nH]c(-c2ccc[nH]2)n1,12,14%,0.93,9.03,5.86,,Intrinsic activity [3]: 0.74; pKb [8]: 9.27
CNCCc1ccccn1,,8%,,,,,
NCCc1c[nH]c(-c2cncc(Br)c2)n1,,70%,1,9.03,6.54,,
NCCc1c[nH]c(-c2ccsc2)n1,19,66%,1,9.13,6.52,0.13,Intrinsic activity [3]: 0.43; pD'2 [11]: < 3; pKb [8]: 9.01
NCCc1c[nH]c(Cc2ccccc2C(F)(F)F)n1,,,0,3.55,,,
NCCc1c[nH]cn1,,,,9.09,6.7,1,Intrinsic activity [10]: 1.06
NCCc1c[nH]c(-c2cccc(F)c2)n1,,87%,,,,,
NCCc1c[nH]c(Cc2ccc(C(F)(F)F)cc2)n1,,,0,,,,PkB [6]: 4.53
NCCc1c[nH]c(-c2ccc3ccccc3c2)n1,,1%,0.24,,4.85,,pKb [17]: Active
NCCc1c[nH]c(-c2ccccc2C(F)(F)F)n1,,< 1%,0.26,,4.47,,pKb [20]: Active
Cc1cccc(-c2nc(CCN)c[nH]2)c1,,15%,1,9.04,5.87,,
NCCc1c[nH]c(-c2ccc(C(F)(F)F)cc2)n1,,< 1%,0.24,,4.6,,pKb [20]: Active
NCCc1c[nH]c(-c2cccc(I)c2)n1,47,96%,1,9.28,6.68,0,Intrinsic activity [10]: 0.49; pD'2 [11]: 3.76; pKb [8]: 9.13
Cc1ncc(CCN)[nH]1,,15%,,,,,
NCCc1c[nH]c(-c2cccc(Br)c2)n1,,,1,,,0,Intrinsic activity [10]: 0.64
NCCc1c[nH]c(-c2ccccc2)n1,19,10% and 31%,1,8.87,6.2,0.2,Intrinsic activity [10]: 0.86; pD'2 [11]: < 3; pKb [8]: 9.1
NCCc1c[nH]c(C(F)(F)F)n1,,7%,1,9.19,5.57,0.55,
NCCc1c[nH]c(-c2cc3ccccc3c3ccccc23)n1,,,0,4.73,,,
NCCc1c[nH]c(-c2cccc(Cl)c2)n1,,81%,,,,,

# Reference: ChEMBL document CHEMBL1128295 (J Med Chem, 1995)
